Values belong to the molecule of their own block, whether it stands above or below them.
Tests used:
primary human monocytes = experiment: Real-time chemotaxis; format: cell-based; conditions: 1 μM ML145
How it was run: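 Monocytes isolated from healthy donor blood by negative selection (RosetteSep). Pre-incubated 15 min at room temperature in buffer with DMSO vehicle or 1 µM final antagonist. TAXIScan: 1 h migration at 37°C along gradients formed by 1 µl chemokine; no-stimulus basal. Images every minute; individual cells tracked manually; FMI parallel to gradient calculated per cell.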

PGE2-treated THP-1 cells = experiment: Real-time chemotaxis; format: cell-based, human
How it was run: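 THP-1 cultured overnight with PGE2. Where stated, pre-incubated 15 min at room temperature with DMSO or 1 µM final antagonist. TAXIScan: 1 h migration at 37°C along gradients from 1 µl of 1 or 10 µM chemokine (1 µM CCL2 reference; no-stimulus basal). Frames every minute; cells tracked manually. FMI = y-axis distance/accumulated distance. Triplicate or quadruplicate runs per stimulus.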

3xHA-GPR35 = 3xHA-GPR35 (Homo sapiens, UniProt Q9HC97); experiment: GPR35 endocytosis assay, L1.2 clone 23; format: cell-based; conditions: 37°C, 15 minutes
How it was run: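 L1.2 clone stably expressing N-terminal 3xHA-GPR35 (G418 1 mg/ml selection, limiting-dilution cloning), 2 x 10^6 cells/ml in RPMI/0.1% BSA. Mixed with equal volume of buffer holding agonist (20, 10 or 2 µM reference agonist; 2 µM chemokine) or DMSO vehicle. Incubated 15 min at 4°C (basal) and 37°C (endocytosis). Surface receptor by flow cytometry: anti-HA (10 µg/ml), FITC secondary, TO-PRO3.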

human GPR35a [1] = molecular target: T1, human GPR35a (Homo sapiens, UniProt Q9HC97); experiment: Inositol phosphate assay, GPR35a with Gq-Gi1/2 chimera; format: cell-based; conditions: 30 minutes
GPR35b = GPR35b (Homo sapiens, UniProt Q9HC97); experiment: Inositol phosphate assay, GPR35b with Gq-Gi1/2 chimera; format: cell-based; conditions: 30 minutes
human GPR35a [2] = molecular target: T1, human GPR35a; experiment: Inositol phosphate assay, GPR35a with Gq-G13 chimera; format: cell-based; conditions: 30 minutes
mouse GPR35 = mouse GPR35 (Mus musculus, UniProt Q9ES90); experiment: BRET β-arrestin-2 recruitment assay, HEK293T cells, mouse GPR35; format: cell-based
How it was run: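 HEK293T cells transiently transfected with polyethylenimine to co-express mouse GPR35 and β-arrestin-2, used 48 h after transfection. β-arrestin-2 recruitment read by bioluminescence resonance energy transfer.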

rat GPR35 = rat GPR35 (Rattus norvegicus, UniProt Q33BM1); experiment: BRET β-arrestin-2 recruitment assay, HEK293T cells, rat GPR35; format: cell-based
THP-1 cells = experiment: Real-time chemotaxis; format: cell-based, human; conditions: resting THP-1
How it was run: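 Resting THP-1 cells kept at 0.5 x 10^6/ml in supplemented RPMI 1640 with 10% FBS at 37°C, 5% CO2. TAXIScan: 1 h migration at 37°C along gradients from 1 µl of 1 µM or 10 µM chemokine (1 µM CCL2 reference); no-stimulus basal. Frames every minute; manual tracking. FMI = y-axis distance/accumulated distance. Pooled from 3 experiments, 3 movies per condition.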

CCR1 = molecular target: T2, CCR1 (Homo sapiens, UniProt P32246); experiment: Boyden chamber chemotaxis, CCR1 transfectants; format: cell-based; conditions: cleaved versus uncleaved chemokine
T2 sequence (P32246 1-355): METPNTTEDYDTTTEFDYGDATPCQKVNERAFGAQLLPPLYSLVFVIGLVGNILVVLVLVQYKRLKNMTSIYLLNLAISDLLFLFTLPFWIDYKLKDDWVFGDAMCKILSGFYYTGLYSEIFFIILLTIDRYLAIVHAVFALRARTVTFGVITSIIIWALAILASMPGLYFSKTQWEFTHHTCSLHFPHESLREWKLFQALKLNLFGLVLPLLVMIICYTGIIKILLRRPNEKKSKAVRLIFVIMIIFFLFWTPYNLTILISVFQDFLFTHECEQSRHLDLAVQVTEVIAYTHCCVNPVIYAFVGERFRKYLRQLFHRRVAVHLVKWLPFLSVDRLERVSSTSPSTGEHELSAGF
How it was run: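 Chemokine digested for 18 h at 37°C with 0.1-0.4 µg recombinant human chymase in 100 mM Tris-HCl (pH 7.8), 10 mM CaCl2; undigested half incubated alongside. Cleaved and uncleaved forms tested on CCR1 transfectants in 96-well Boyden chambers: 5 h migration, 37°C, 5% CO2. Migrated cells quantified by ATP luminescence (Cell Titer-Glo); chemotactic index = response/buffer-alone basal; n=3.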

[3] = molecular target: T3, recombinant human chymase (Homo sapiens, UniProt P23946); experiment: Chemokine digestion with chymase, SDS-PAGE; format: biochemical; conditions: 18hr incubation, 37°C
T3 sequence (P23946 22-247): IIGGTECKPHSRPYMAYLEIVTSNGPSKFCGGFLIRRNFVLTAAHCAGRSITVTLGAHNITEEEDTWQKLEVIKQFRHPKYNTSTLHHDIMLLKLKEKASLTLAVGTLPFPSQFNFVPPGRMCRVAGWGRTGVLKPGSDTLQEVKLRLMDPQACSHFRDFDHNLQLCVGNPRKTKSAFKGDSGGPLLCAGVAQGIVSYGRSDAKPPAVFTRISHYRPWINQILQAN
How it was run: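 20 µg chemokine in 100 mM Tris-HCl pH 7.8, 10 mM CaCl2, split; one half given 0.1-0.4 µg chymase; both 18 h at 37°C. Samples in Tris-glycine SDS buffer heated 95°C 10 min, run on 4-12% Bis-Tris gels at 150 V for 50 min. Fixed in 25% isopropanol/10% acetic acid, stained with 0.25% Coomassie G-250 2 h, destained overnight; n=3.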

T1 sequence (Q9HC97 whole entry): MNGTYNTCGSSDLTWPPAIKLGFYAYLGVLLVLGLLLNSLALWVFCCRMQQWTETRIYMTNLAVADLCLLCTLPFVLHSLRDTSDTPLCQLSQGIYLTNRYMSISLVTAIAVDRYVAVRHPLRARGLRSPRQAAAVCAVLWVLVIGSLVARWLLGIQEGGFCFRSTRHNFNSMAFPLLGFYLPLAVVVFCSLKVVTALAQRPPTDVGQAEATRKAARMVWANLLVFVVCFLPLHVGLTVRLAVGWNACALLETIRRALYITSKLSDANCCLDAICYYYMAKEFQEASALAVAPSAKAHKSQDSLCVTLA
Sequence of 3xHA-GPR35 (Q9HC97 whole entry): as above
Sequence of rat GPR35 (Q33BM1 1-306): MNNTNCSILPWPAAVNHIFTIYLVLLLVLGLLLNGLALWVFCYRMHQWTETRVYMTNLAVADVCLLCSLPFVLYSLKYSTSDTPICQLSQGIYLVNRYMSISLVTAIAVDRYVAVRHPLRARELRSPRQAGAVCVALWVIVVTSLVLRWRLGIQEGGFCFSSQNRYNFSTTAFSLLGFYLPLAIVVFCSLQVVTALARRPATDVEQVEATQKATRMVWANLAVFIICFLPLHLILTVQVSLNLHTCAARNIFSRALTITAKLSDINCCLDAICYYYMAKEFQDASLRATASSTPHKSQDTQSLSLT
Sequence of mouse GPR35 (Q9ES90 whole entry): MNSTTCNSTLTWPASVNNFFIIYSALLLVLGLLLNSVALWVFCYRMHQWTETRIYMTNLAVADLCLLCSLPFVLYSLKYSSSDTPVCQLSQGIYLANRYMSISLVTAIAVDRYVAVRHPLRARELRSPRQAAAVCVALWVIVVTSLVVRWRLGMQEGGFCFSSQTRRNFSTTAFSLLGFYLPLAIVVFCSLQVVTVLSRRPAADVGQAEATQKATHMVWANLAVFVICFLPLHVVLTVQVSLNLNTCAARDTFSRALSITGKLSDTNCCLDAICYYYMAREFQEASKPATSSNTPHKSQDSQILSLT
Sequence of GPR35b (Q9HC97 1-340 isoform Q9HC97-2): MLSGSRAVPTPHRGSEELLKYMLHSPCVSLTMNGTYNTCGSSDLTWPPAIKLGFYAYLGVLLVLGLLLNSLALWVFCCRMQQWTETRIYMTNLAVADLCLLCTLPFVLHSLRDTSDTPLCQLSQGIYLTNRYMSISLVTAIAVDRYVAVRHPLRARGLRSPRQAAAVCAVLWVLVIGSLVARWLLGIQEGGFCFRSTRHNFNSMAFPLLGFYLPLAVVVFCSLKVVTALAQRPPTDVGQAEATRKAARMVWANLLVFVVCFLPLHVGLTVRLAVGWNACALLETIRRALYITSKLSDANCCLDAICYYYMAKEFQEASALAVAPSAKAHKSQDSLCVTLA

Molecule: CC(/C=C1\SC(=S)N(CCCC(=O)Nc2ccc(C(=O)O)c(O)c2)C1=O)=C\c1ccccc1 [ML145]
effect of pre-treatment on monocyte migration to CXCL17 (primary human monocytes): unaffected | effect of pre-exposure on response of cells to 1μM CXCL17 (PGE2-treated THP-1 cells; 1 μM ML145, 15 minutes pre-incubation): no inhibitory effect

Molecule: N#Cc1cc(NC(=O)C(=O)O)c(Cl)c(NC(=O)C(=O)O)c1 [lodoxamide]
endocytosis of GPR35 (3xHA-GPR35; 1 μM and 10μM): Significant endocytosis | endocytosis of GPR35, direct comparison (3xHA-GPR35; 1 μM): significant endocytosis | pEC50, inositol phosphate production (human GPR35a [1]): 8.64 +/- 0.08 | pEC50, inositol phosphate production (GPR35b): 9.05 +/- 0.07 | pEC50, inositol phosphate production (human GPR35a [2]): 9.13 +/- 0.24

Molecule: CCL2: chemokine purchased from Peprotech EC
forward migration index (FMI‖) versus basal (PGE2-treated THP-1 cells; 1μM, PGE2-treated THP-1): significantly greater than the basal response | increase in the number of migrating cells versus basal (PGE2-treated THP-1 cells; 1μM, PGE2-treated THP-1): 6 fold | forward migration index (FMI‖) versus basal (THP-1 cells; 1μM): significant response | cell migration versus basal (THP-1 cells; gradient from 1μl of 1μM, 1 hour): many more cells were observed to migrate

B1: CCL15: CC-chemokine with extended N-terminus, purchased from Peprotech EC (protein, UniProt Q16663 22-113, looked up)
C-C motif chemokine 15: QFTNDAETELMMSKLPLENPVVLNSFHFAADCCTSYISQSIPCSLMKSYFETSSECSKPGVIFLTKKGRQVCAKPSGPGVQDCMKKLKPYSI
effect of chymase cleavage on chemotactic potency (CCR1): increased potency | cleavage by chymase [3]: cleaved

Now from value to molecule:

EC50 (mouse GPR35): 1050 nM | EC50 (rat GPR35): 91.2 nM
Molecule: CCCOc1ccccc1-c1nc2nn[nH]c2c(=O)[nH]1 [zaprinast]

effect of chymase cleavage on chemotactic potency (CCR1): increased potency | cleavage by chymase [3]: cleaved
B2: CCL23: CC-chemokine with extended N-terminus, purchased from Peprotech EC (protein, UniProt P55773 22-120, looked up)
C-C motif chemokine 23: RVTKDAETEFMMSKLPLENPVLLDRFHATSADCCISYTPRSIPCSLLESYFETNSECSKPGVIFLTKKGRRFCANPSDKQVQVCMRMLKLDTRIKTRKN
